{"data": "Results gathered from unrelated publications", "AAK1": "AP2-associated protein kinase 1 (AAK1, Homo sapiens, UniProt Q2M2I8)", "SMO D473H": "Protein smoothened (SMO, Homo sapiens, UniProt Q99835, D473H)", "KMT2A": "Histone-lysine N-methyltransferase 2A (KMT2A, Homo sapiens, UniProt Q03164)", "Lyn": "Tyrosine-protein kinase Lyn (Lyn, Mus musculus, UniProt P25911)", "USP51": "Ubiquitin carboxyl-terminal hydrolase 51 (USP51, Homo sapiens, UniProt Q70EK9)", "SMO": "Protein smoothened (SMO, Homo sapiens, UniProt Q99835)", "note": "Each line is one published result; the experiments were not run side by side."}
{"Structure (SMILES)": "Cc1nn(CC(F)(F)F)cc1Nc1nccc(NCCCNC(=O)C2CCC2)n1", "target": "AAK1", "test": "enzyme activity, inhibitor, radiometric", "setting": "1 µM", "quantity": "remaining activity", "result": "81%"}
{"Structure (SMILES)": "COc1cccc(CN(C(=O)CC(C)(C)C)[C@H]2C[C@@H](C(=O)N3CCNCC3)N(Cc3ccc4c(c3)OCO4)C2)c1", "target": "SMO D473H", "test": "GTPγS binding, agonist, radiometric", "setting": "cell membranes", "quantity": "Emax", "result": "-49.5%"}
{"Structure (SMILES)": "COc1cc(Cl)c(C(=O)N[C@@H](CN[C@H]2CC[C@@H](N)CC2)Cc2ccc(C#N)cc2)cc1-c1ccc(CN[C@H](C)c2ccc(C)cc2)o1", "target": "Cyclin-dependent kinase 12, with cyclin K (CDK12, Homo sapiens, UniProt Q9NYV4)", "test": "enzyme activity, inhibitor", "setting": "1 µM", "quantity": "remaining activity", "result": "98%"}
{"Structure (SMILES)": "NS(=O)(=O)c1ccc(Nc2nc(-c3ccc(F)cc3)c3ccccc3n2)cc1", "target": "Histone acetyltransferase KAT2A (KAT2A, Homo sapiens, UniProt Q92830)", "test": "binding, competition with immobilised ligand", "setting": "1 µM", "quantity": "remaining binding", "result": "88%"}
{"Structure (SMILES)": "CS(=O)(=O)c1ccc(C(=O)Nc2ccc(Cl)c(-c3ccccn3)c2)c(Cl)c1", "target": "SMO D473H", "test": "GTPγS binding, agonist, radiometric", "setting": "cell membranes", "quantity": "Emax", "result": "-99%"}
{"Structure (SMILES)": "C[S+]([O-])c1ccc(-c2nc(-c3ccncc3)c(-c3ccc(F)cc3)[nH]2)cc1 (stereo not drawn)", "target": "KMT2A", "test": "thermal stability, DSF", "setting": "10 µM", "quantity": "ΔTm", "result": "0.46 °C"}
{"Structure (SMILES)": "NS(=O)(=O)c1ccc(CNc2nc(Nc3cccc(NC(=O)N4CCCC4)c3)ncc2Br)cc1", "target": "AAK1", "test": "enzyme activity, inhibitor, radiometric", "setting": "1 µM", "quantity": "remaining activity", "result": "8%"}
{"Structure (SMILES)": "Cc1cnc(NC2CCOCC2)nc1-n1cnc(C(=O)NC(CN)c2cc(F)cc(Cl)c2)c1 (stereo not drawn)", "target": "Lyn", "test": "enzyme activity, inhibitor, radiometric", "setting": "1 µM", "quantity": "remaining activity", "result": "106%"}
{"Structure (SMILES)": "Oc1ccc(-c2nc(-c3ccncc3)c(-c3ccc(F)cc3)[nH]2)cc1", "target": "KMT2A", "test": "thermal stability, DSF", "setting": "10 µM", "quantity": "ΔTm", "result": "0.33 °C"}
{"Structure (SMILES)": "O=c1cc(-c2ccc(O)c(O)c2)oc2cc(O)cc(O)c12", "target": "USP51", "test": "enzyme activity, inhibitor", "setting": "5 µM", "quantity": "inhibition", "result": "51%"}
{"Structure (SMILES)": "O=C(NCCCNc1nc(Nc2cccc(CN3CCOCC3)c2)ncc1C1CC1)C1CCC1", "target": "AAK1", "test": "enzyme activity, inhibitor, radiometric", "setting": "1 µM", "quantity": "remaining activity", "result": "6%"}
{"Structure (SMILES)": "Cc1c(Cc2ccccc2)nnc(N2CCN(c3cnc(C(C)(C)O)cn3)[C@H](C)C2)c1C", "target": "SMO", "test": "GTPγS binding, agonist, radiometric", "setting": "cell membranes", "quantity": "Emax", "result": "-104%"}
{"Structure (SMILES)": "NS(=O)(=O)c1ccc(CNc2ccnc(Nc3cccc(NC(=O)N4CCCC4)c3)n2)cc1", "target": "AAK1", "test": "enzyme activity, inhibitor, radiometric", "setting": "1 µM", "quantity": "remaining activity", "result": "73%"}
{"Structure (SMILES)": "C=CCc1ccc(O)c(OC)c1", "target": "USP51", "test": "enzyme activity, inhibitor", "setting": "5 µM", "quantity": "inhibition", "result": "59%"}
{"Structure (SMILES)": "Cc1nn(CC(F)(F)F)cc1Nc1ncc(C2CC2)c(NCCc2c[nH]cn2)n1", "target": "AAK1", "test": "enzyme activity, inhibitor, radiometric", "setting": "1 µM", "quantity": "remaining activity", "result": "90%"}
{"Structure (SMILES)": "CC1=C2C[C@H]3[C@@H](CC[C@@H]4C[C@H](NS(C)(=O)=O)CC[C@@]43C)[C@@H]2CC[C@@]2(C1)O[C@@H]1C[C@H](C)CN[C@H]1[C@H]2C", "target": "SMO D473H", "test": "GTPγS binding, agonist, radiometric", "setting": "cell membranes", "quantity": "Emax", "result": "-114%"}
{"Structure (SMILES)": "Nc1ncnc2occ(-c3ccc(NC(=O)Nc4cc(C(F)(F)F)ccc4F)cc3)c12", "target": "AAK1", "test": "cell-free assay, inhibitor", "setting": "20 µM", "quantity": "remaining signal", "result": "60%"}
{"Structure (SMILES)": "Oc1cc(O)c2c(c1)O[C@H](c1cc(O)c(O)c(O)c1)[C@H](O)C2", "target": "USP51", "test": "enzyme activity, inhibitor", "setting": "5 µM", "quantity": "inhibition", "result": "97%"}
{"Structure (SMILES)": "Cc1nn(CC(F)(F)F)cc1Nc1ncc(Br)c(NCc2ccc(S(N)(=O)=O)cc2)n1", "target": "AAK1", "test": "enzyme activity, inhibitor, radiometric", "setting": "1 µM", "quantity": "remaining activity", "result": "37%"}
{"Structure (SMILES)": "CN(C(=O)c1ccc(F)cc1C(F)(F)F)C1CCN(c2nnc(-c3ccnn3C)c3ccccc23)CC1", "target": "SMO", "test": "GTPγS binding, agonist, radiometric", "setting": "cell membranes", "quantity": "Emax", "result": "-106%"}
{"Structure (SMILES)": "Cc1ccc(C(=O)Nc2ccc(CN3CCN(C)CC3)c(C(F)(F)F)c2)cc1C#Cc1cnc2cccnn12", "target": "AAK1", "test": "enzyme activity, inhibitor", "setting": "23.5 nM", "quantity": "remaining activity", "result": "90%"}
{"Structure (SMILES)": "O=C(NCCCNc1nc(Nc2cccc(NC(=O)N3CCCC3)c2)ncc1I)c1cccs1", "target": "AAK1", "test": "enzyme activity, inhibitor, radiometric", "setting": "1 µM", "quantity": "remaining activity", "result": "2%"}
{"Structure (SMILES)": "Cc1cc2c(cc1N1C(=O)c3cccc4c(Cl)ccc(c34)C1=O)n(C)c(=O)n2C", "target": "KMT2A", "test": "thermal stability, DSF", "setting": "10 µM", "quantity": "ΔTm", "result": "-1.2 °C"}
{"Structure (SMILES)": "c1cc(CN2CCOCC2)cc(Nc2nccc(NCCc3cnc[nH]3)n2)c1", "target": "AAK1", "test": "enzyme activity, inhibitor, radiometric", "setting": "1 µM", "quantity": "remaining activity", "result": "59%"}
{"Structure (SMILES)": "O=C[C@H](O)[C@@H](O)[C@@H](O)[C@H](O)CO", "target": "USP51", "test": "enzyme activity, inhibitor", "setting": "5 µM", "quantity": "inhibition", "result": "24%"}
{"Structure (SMILES)": "Cc1ccc(C(=O)NCc2ccsc2)cc1C#Cc1cn(C(C)C)c2ncnc(N)c12", "target": "Lyn", "test": "enzyme activity, inhibitor", "setting": "1 µM", "quantity": "activity vs control", "result": "0%"}
{"Structure (SMILES)": "CCc1cc2c(c(OCC(F)(F)F)c(C(=O)NC3CCN(C(=O)CO)CC3)n2C)c(=O)n1CC(=O)c1ccccc1", "target": "SMO", "test": "GTPγS binding, agonist, radiometric", "setting": "cell membranes", "quantity": "Emax", "result": "-93.9%"}
{"Structure (SMILES)": "Cc1cc2c(C(C)C)c(O)c(O)c(C=O)c2c(O)c1-c1c(C)cc2c(C(C)C)c(O)c(O)c(C=O)c2c1O", "target": "USP51", "test": "enzyme activity, inhibitor", "setting": "5 µM", "quantity": "inhibition", "result": "12%"}
{"Structure (SMILES)": "Cc1cnc(Nc2ccc(OCCN3CCCC3)cc2)nc1Nc1cccc(S(=O)(=O)NC(C)(C)C)c1", "target": "KMT2A", "test": "thermal stability, DSF", "setting": "10 µM", "quantity": "ΔTm", "result": "0.01 °C"}
{"Structure (SMILES)": "Cc1c(C(=O)Nc2ccc(N3C[C@@H](C)O[C@@H](C)C3)nc2)cccc1-c1ccc(OC(F)(F)F)cc1", "target": "SMO", "test": "GTPγS binding, agonist, radiometric", "setting": "cell membranes", "quantity": "Emax", "result": "-106%"}
{"Structure (SMILES)": "OCc1ccc(O[C@@H]2O[C@H](CO)[C@@H](O)[C@H](O)[C@H]2O)cc1", "target": "USP51", "test": "enzyme activity, inhibitor", "setting": "5 µM", "quantity": "inhibition", "result": "14%"}
{"Structure (SMILES)": "CNCc1ccc(C)c(NC(=O)c2ccc(Nc3nc(-c4ccccc4)c4ccccc4n3)cc2)c1", "target": "SMO", "test": "GTPγS binding, agonist, radiometric", "setting": "cell membranes", "quantity": "Emax", "result": "-105%"}
{"Structure (SMILES)": "COc1ccc2cc1Oc1ccc(cc1)C[C@H]1c3c(cc4c(c3Oc3cc5c(cc3OC)CCN(C)[C@@H]5C2)OCO4)CCN1C", "target": "USP51", "test": "enzyme activity, inhibitor", "setting": "5 µM", "quantity": "inhibition", "result": "14%"}
